Values belong to the compound of their own block, whether it stands above or below them. The source made the active and inactive calls. The calls are words filed in the database; no cut-off is given here.
Key:
[1] = test system: CCRF-CEM; assay: Antiproliferative activity against human CEM cells after 2 days by coulter counter analysis; type: functional, cell-based; conditions: 48 h
How it was run: (§1)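 Cells suspended at 300,000–500,000 cells/mL and mixed 1:1 with diluted compound. Incubated at 37 °C for two days, then counted with a Coulter counter. IC50 is the concentration inhibiting proliferation by 50%, as mean ± SE from dose-response curves of at least three independent experiments.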

[2] = test system: L1210; assay: Antiproliferative activity against mouse L1210 cells after 2 days by coulter counter analysis; type: functional, cell-based; conditions: L1210, 48 h; how it was run: as §1
[3] = test system: MOLT-4; assay: Antiproliferative activity against human MOLT4 cells after 2 days by coulter counter analysis; type: functional, cell-based; conditions: MOLT-4, 48 h
[4] = test system: FM3A; assay: Antiproliferative activity against mouse FM3A cells after 2 days by coulter counter analysis; type: functional, cell-based; conditions: 48 h
[5] = test system: HeLa; assay: Antiproliferative activity against human HeLa cells after 2 days by coulter counter analysis; type: functional, cell-based; conditions: 48 h; how it was run: as §1
[6] = Antiproliferative activity against human vinblastine-resistant CEM/VBL100 cells after 72 hrs by MTT assay; type: functional, cell-based; conditions: CEM/VBL100, 72 h
How it was run: (§2)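 Cells seeded at 8 × 10³ per well in complete medium and exposed to a range of compound concentrations at 37 °C for 72 h. Viability read by MTT test. IC50 taken as the concentration inhibiting proliferation by 50%.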

[7] = test system: CCRF-CEM; assay: Antiproliferative activity against human CEM cells after 72 hrs by MTT assay; type: functional, cell-based; how it was run: as §2
[8] = species on record: Bos taurus; assay: Inhibition of bovine brain tubulin polymerization at 20 uM after 20 mins by turbidimetry
How it was run: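 Purified bovine brain tubulin at 10 µM was preincubated with compound in glutamate buffer at 30 °C, then cooled to 0 °C and GTP added. Samples were warmed to 30 °C in a recording spectrophotometer and assembly followed by turbidity.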

[9] = Antiproliferative activity against human taxol-resistant A549-T12 cells after 72 hrs by MTT assay; type: functional, cell-based; conditions: A549, 72 h; how it was run: as §2

Structure (SMILES): Nc1nc(N2CCCC2)sc1C(=O)c1ccc(Cl)cc1
IC50 [1]: > 200 µM | IC50 [2]: > 200 µM | IC50 [3]: > 200 µM | IC50 [4]: > 200 µM | IC50 [5]: > 200 µM

IC50 [7]: 4 nM
Structure (SMILES): CC[C@]1(O)C[C@@H]2CN(CCc3c([nH]c4ccccc34)[C@@](C(=O)OC)(c3cc4c(cc3OC)N(C)[C@H]3[C@@](O)(C(=O)OC)[C@H](OC(C)=O)[C@]5(CC)C=CCN6CC[C@]43[C@@H]65)C2)C1 [VINBLASTINE]
IC50 [6]: 230 nM

inhibition [8]: inactive
Structure (SMILES): COc1cc(C(=O)c2sc(N)nc2N)cc(OC)c1OC
IC50 [1]: 42 µM | IC50 [2]: 48 µM | IC50 [4]: 63 µM | IC50 [5]: 31 µM

Structure (SMILES): COc1ccc(C(=O)c2sc(N3CCCC3)nc2N)cc1OC
IC50 [1]: 19 µM | IC50 [2]: 60 µM | IC50 [3]: 31 µM | IC50 [4]: 112 µM | IC50 [5]: 36 µM

Structure (SMILES): COc1ccccc1C(=O)c1sc(N2CCCC2)nc1N
IC50 [1]: 171 µM | IC50 [2]: > 200 µM | IC50 [3]: > 200 µM | IC50 [4]: > 200 µM | IC50 [5]: 185 µM

Structure (SMILES): COc1cccc(C(=O)c2sc(N3CCCC3)nc2N)c1
IC50 [1]: > 200 µM | IC50 [2]: > 200 µM | IC50 [3]: > 200 µM | IC50 [4]: > 200 µM | IC50 [5]: > 200 µM

Structure (SMILES): CCCCN(C)c1nc(N)c(C(=O)c2cc(OC)c(OC)c(OC)c2)s1
IC50 [1]: 42 µM | IC50 [2]: 53 µM | IC50 [3]: 32 µM | IC50 [4]: 47 µM | IC50 [5]: 31 µM

inhibition [8]: inactive
Structure (SMILES): COc1cc(C(=O)c2sc(N3CCOCC3)nc2N)cc(OC)c1OC
IC50 [1]: 25 µM | IC50 [2]: 38 µM | IC50 [3]: 22 µM | IC50 [4]: 24 µM | IC50 [5]: 8.8 µM

Structure (SMILES): COc1ccc(/C=C\c2cc(OC)c(OC)c(OC)c2)cc1O [COMBRETASTATIN A4]
IC50 [1]: 0.002 µM | IC50 [2]: 0.003 µM | IC50 [5]: 0.002 µM

Structure (SMILES): Nc1nc(N2CCCC2)sc1C(=O)c1ccc(Br)cc1
IC50 [1]: > 200 µM | IC50 [2]: > 200 µM | IC50 [3]: > 200 µM | IC50 [4]: > 200 µM | IC50 [5]: > 200 µM

inhibition [8]: inactive
Structure (SMILES): CCN(CC)c1nc(N)c(C(=O)c2cc(OC)c(OC)c(OC)c2)s1
IC50 [1]: 78 µM | IC50 [2]: 62 µM | IC50 [4]: 115 µM | IC50 [5]: 38 µM

Structure (SMILES): COc1ccc(C(=O)c2sc(N3CCCC3)nc2N)cc1
IC50 [1]: > 200 µM | IC50 [2]: > 200 µM | IC50 [3]: > 200 µM | IC50 [4]: > 200 µM | IC50 [5]: > 200 µM

inhibition [8]: inactive
Structure (SMILES): COc1cc(C(=O)c2sc(N(C)C)nc2N)cc(OC)c1OC
IC50 [1]: 11 µM | IC50 [2]: 11 µM | IC50 [4]: 12 µM | IC50 [5]: 8.2 µM

Structure (SMILES): COc1cc(C(=O)c2sc(N(C)Cc3ccccc3)nc2N)cc(OC)c1OC
IC50 [1]: > 200 µM | IC50 [2]: > 200 µM | IC50 [3]: > 200 µM | IC50 [4]: > 200 µM | IC50 [5]: > 200 µM

inhibition [8]: inactive
Structure (SMILES): COc1cc(C(=O)c2sc(N3CCCCC3)nc2N)cc(OC)c1OC
IC50 [1]: 22 µM | IC50 [2]: 43 µM | IC50 [3]: 16 µM | IC50 [4]: 39 µM | IC50 [5]: 11 µM

Structure (SMILES): Nc1nc(N2CCCC2)sc1C(=O)c1ccccc1
IC50 [1]: > 200 µM | IC50 [2]: > 200 µM | IC50 [3]: > 200 µM | IC50 [4]: > 200 µM | IC50 [5]: > 200 µM

Structure (SMILES): CC(=O)O[C@H]1C(=O)[C@@]2(C)[C@H]([C@H](OC(=O)c3ccccc3)[C@]3(O)C[C@H](OC(=O)[C@H](O)[C@@H](NC(=O)c4ccccc4)c4ccccc4)C(C)=C1C3(C)C)[C@]1(OC(C)=O)CO[C@@H]1C[C@@H]2O [PACLITAXEL]
IC50 [9]: 75 nM
